Bioassay records (PubChem BioAssay)
The list is not random: actives were taken first. Their share in the collection is about 2.5%.
MC4R barr agon: activates human MC4R beta-arrestin recruitment | P32245 | U2OS MC4R beta-arrestin complementation, luminescence; percent of melanotan II response, DMSO zero | activation, % at 8.9 µM | 0.98% of 360,000 active | AID 540308;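 active = activation above a per-plate cutoff, the mean activation of sample wells on that plate plus 3 SD, cut at about 8% in these data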
NR1D1 modulator: Rev-erb alpha (human) modulation; 0.79% of 370,000 active; P20393; Rev-erbα–FITC-DNA binding, fluorescence polarization, 90 min; activity, % at 10 µM;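 active = activity above about 14%, limit read from the data; passing the limit was not always enough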;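 also: 0% = DMSO wells with 35 nM protein and 100% = DMSO wells with 750 nM protein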
NTR1 ag: NTR1 (human) agonism | 0.17% of 330,000 active | NTR1-U2OS beta-arrestin-GFP spot imaging, agonist mode | activation, % at 20 µM | P30989;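 active = activation at or above 40% of the spot to cytoplasm intensity ratio, with at least 20 cells analyzed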;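 also: 0% = DMSO without peptide and 100% = 100 nM NTR1 peptide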
Target sequence (P30989 whole entry, looked up): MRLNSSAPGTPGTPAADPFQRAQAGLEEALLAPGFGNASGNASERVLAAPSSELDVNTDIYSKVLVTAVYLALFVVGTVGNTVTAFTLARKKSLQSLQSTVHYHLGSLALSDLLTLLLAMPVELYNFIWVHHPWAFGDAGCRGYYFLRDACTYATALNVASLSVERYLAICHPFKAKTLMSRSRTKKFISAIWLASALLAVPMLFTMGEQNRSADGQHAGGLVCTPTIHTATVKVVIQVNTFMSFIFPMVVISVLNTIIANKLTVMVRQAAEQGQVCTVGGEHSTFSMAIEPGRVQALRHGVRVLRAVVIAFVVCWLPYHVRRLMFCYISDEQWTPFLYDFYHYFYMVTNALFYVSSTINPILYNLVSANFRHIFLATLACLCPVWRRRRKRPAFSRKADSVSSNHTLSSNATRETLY
PG9 binder: small molecules binding HIV-1 gp120 antibody PG9 | AID 624416 | inhibition, % at 6.7 µM | 0.43% of 360,000 active | TR-FRET gp120-PG9 antibody binding; in the data active = inhibition above about 8.5%
MC4R antagonist: human MC4R antagonism in cAMP assay | MC4R-expressing cells, MTII-stimulated cAMP, LANCE TR-FRET | inhibition, % at 6.5 µM | 0.48% of 360,000 active;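 active = inhibition above its plate's cutoff, the mean of tested wells on that plate plus 3 SD, cut at about 29% in these data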;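 also: 0% = Melanotan II alone and 100% = Melanotan II plus saturating MCL0020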
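Material – human MC4R-expressing U2OS cells · Repeats – no replicates · Detection – TR-FRET with Eu-cAMP and labeled anti-cAMP, 671 nm · Times – compound 30 min, challenge 1 h, detection 1 h · Compound – single nominal compound dose of 6.5 µM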
PG9 binder conf: PG9 antibody binding, confirmed | TR-FRET PG9 antibody binding, biochemical | inhibition, % at 6.7 µM | AID 651571 | shares compounds with PG9 binder | 90% of 1,500 active; in the data active = inhibition above about 9%
PGV04 counter: PGV04 control antibody binding, counter-screen. shares compounds with PG9 binder. TR-FRET PGV04 antibody-gp120 binding, biochemical. inhibition, % at 6.7 µM. 95% of 1,500 active. AID 651604; in the data active = inhibition above about 9.5%
PG9 binder DR: PG9 antibody binding, dose response; shares compounds with PG9 binder; TR-FRET PG9 antibody-gp120 binding inhibition; IC50, µM; 95 tested, under 10 active; AID 651848; in the data active = IC50 below about 10 µM
PGV04 DR counter: counter-screen for PG9 binders: binding to control antibody PGV04; AID 651937; 20% of 95 active; IC50, µM; TR-FRET binding to control antibody PGV04; shares compounds with PG9 binder
PG126 binding DR: binds control antibody PG126 in PG9 counter-screen. IC50, µM. 20% of 95 active. TR-FRET binding to antibody PG126, counterscreen. shares compounds with PG9 binder
Active calls of the source: *; · = no result shown; ! = a repeat was not active. Rule as the data show it, unless noted: active = IC50 below about 9 µM; inactive = the rest.

SMILES | MC4R barr agon | NR1D1 modulator | NTR1 ag | PG9 binder | MC4R antagonist | PG9 binder conf | PGV04 counter | others
CCOC(=O)C1CCN(C(=O)COC(=O)CNC(=O)c2sc3ccccc3c2Cl)CC1 | -3 | 8 | 4 | 10* | 8 | 12* | 16*
COc1ccc(OCc2nn3c(-c4ccccc4)nnc3s2)cc1 | · | -2 | · | · | · | · | ·
Cc1cc(-n2c(C)cc(C(=O)COc3ccc(Cl)cc3C(N)=O)c2C)no1 | 1 | 1 | 4 | 11* | 12 | 21* | 34*
CC(C)(C)C(=O)OC12CCCN(C1)/C(=C/c1ccccc1)C2 (stereo not drawn) | · | 6 | · | · | · | · | ·
CC1CC1C(=O)N1CCC(Oc2cccnc2)CC1 (stereo not drawn) | · | 3 | · | · | · | · | ·
COc1ccccc1C(=O)Nc1nnc(S(=O)(=O)N2CCCCC2)s1 | -3 | 0 | -2 | 36* | 0 | 35* | 42*
CC(=O)Nc1ccc(C=NNc2ccc([N+](=O)[O-])cc2S(=O)(=O)Nc2ccccc2C(=O)O)cc1 | -4 | 0 | -1 | 2 | 3 | · | ·
O=C(O)c1cnc(-c2ccccc2)nc1-c1ccccc1 | -4 | 3 | -1 | 1 | -5 | · | ·
NC(=O)c1ncn([C@@H]2O[C@H](C(=O)N[C@H](Cc3c[nH]c4ccccc34)C(=O)N3CCN(C(=O)C4CC4)CC3)[C@@H](O)[C@H]2O)n1 | · | 1 | · | 0 | · | · | ·
COc1ccc(-c2cn3c(C)c(C(=O)Nc4ccncc4)sc3n2)cc1 | -1 | -1 | 5 | -2 | -1 | · | ·
N#CCSc1ncccc1-c1nc2ccccc2[nH]1 | 1 | 2 | 0 | -1 | -2 | · | ·
O=C(C1=C(O)C(=O)N(Cc2ccco2)C1c1cccnc1)c1cc2ccccc2o1 (stereo not drawn) | -1 | -2 | 1 | 15* | 16 | 31* | 46*
C(=N\Nc1nncc2ccccc12)/c1cccnc1 | · | -6 | · | · | · | · | ·
CN[C@@H]1[C@H](O)[C@@H](O[C@@H]2[C@@H](O)[C@H](O[C@H]3OC(CN)=CC[C@H]3N)[C@@H](N)C[C@H]2N)OC[C@]1(C)O | · | -8 | · | · | · | · | ·
CC1=Nc2ccc(C)cc2/C1=C/c1c(N)n2oc(C)cc2nc1=O | 9.2*! | -6 | 27 | 17*! | 12 | 20* | 43*
CCSc1nc2cc(C(=O)OC)ccc2c(=O)n1CC | 0 | 6 | 1 | 0 | -1 | · | ·
NC(N)=NS(=O)(=O)c1ccc(NC(=S)NC(=O)c2ccc3c(c2)OCO3)cc1 | 7 | 13 | 4 | 9.5* | 20 | 15* | 22*
COc1ccc(OCC(=O)Nc2cc(S(=O)(=O)N3CCCC3)ccc2OCC(F)(F)F)cc1 | 5 | 1 | 12 | 9.3* | 2 | 21* | 28*
CCCc1cc(=O)oc2cc(OCC(=O)Nc3ccc(S(N)(=O)=O)cc3)ccc12 | 0 | 11 | -1 | 18* | 0 | 24* | 22* | PG9 binder DR=>67;PGV04 DR counter=>67;PG126 binding DR=>67
COc1cccc(C2C(C(=O)c3cc4cccc(OC)c4o3)=C(O)C(=O)N2c2cc(C)on2)c1OC (stereo not drawn) | 0 | -3 | 2 | 14* | 9 | 22* | 36*
COc1ccc(CNS(=O)(=O)/C=C/c2ccc(OC)cc2CNC(=O)OC(C)(C)C)cc1 | · | -3 | · | · | · | · | ·
Cc1cc(-c2ccc(Cl)cc2)n2nc(C)cc2n1 | -1 | 2 | 1 | 1 | -11 | · | ·
CCN(C[C@H]1[C@@H](c2ccc(C3=CCCC3)cc2)[C@H](CO)N1c1nc(C)c(C)s1)S(=O)(=O)c1ccccc1[N+](=O)[O-] | · | -1 | · | · | · | · | ·
O=C(C1=C(O)C(=O)N(CCN2CCOCC2)C1c1cccnc1)c1cc2ccccc2o1 (stereo not drawn) | -2 | 0 | 0 | 3 | 6 | · | ·
COc1ccc(Cl)cc1NC(=O)c1nnn(CC(=O)Nc2ccc3c(c2)OCO3)c1N | 1 | -8 | 1 | 10* | 2 | 20* | 27*
SMILES | MC4R barr agon | NR1D1 modulator | NTR1 ag | PG9 binder | MC4R antagonist | PG9 binder conf | PGV04 counter | others
CCc1cc2ccc(OC)cc2nc1SCC(=O)NNC(C)=O | 0 | 2 | 1 | 1 | 1 | · | ·
O=C(Nc1sc2c(c1C(=O)NCc1ccco1)CCCC2)c1ccc2c(c1)OCO2 | -2 | -2 | 17 | 15* | 11 | 8.6* | 20*
NC(=O)c1c(N)[nH]c(C(=O)c2ccccc2)c1-c1ccccc1 | · | -1 | · | 0 | · | · | ·
COc1ccc(C(=O)Nc2ccc(S(=O)(=O)Nc3cc(C)nc(C)n3)cc2)cc1 | -1 | -3 | 0 | 2 | 17 | · | ·
CC(C)CNC(=O)OCc1cn(Cc2ccccc2F)nn1 | · | 4 | · | · | · | · | ·
CC(=O)Nc1nc2ncccn2c1-c1ccc(C)cc1 | · | 4 | · | · | · | · | ·
CC(=O)CSc1ncnc2sc3c(c12)CCCC3 | 0 | -5 | -1 | 0 | -2 | · | ·
Cc1nc(SCCc2nc3ccccc3[nH]2)c2oc3ccccc3c2n1 | -3 | 8 | 1 | 29* | 4 | 11* | 13*
O=C(CCn1c(=O)c2ccccc2n(Cc2ccccc2)c1=O)NCc1ccc2c(c1)OCO2 | 0 | -2 | · | 13* | -1 | 24* | 42*
Cc1c(C(=O)Nc2nccs2)oc2ccc(Br)cc12 | 5 | 13 | 10 | 10* | -1 | 12* | 15*
O=c1c2ccc(Cl)cc2[nH]c(=S)n1Cc1cccnc1 | -1 | 14 | 0 | 14* | 8 | 12* | 14*
Cn1cc(Cl)c(-c2n[nH]c(=S)n2-c2ccccc2)n1 | -1 | 4 | 4 | 16* | 9 | 15* | 17*
CC(=O)Nc1ccc(NC(=O)COc2ccc(-c3ccc(C#N)cc3)cc2)cc1 | -1 | -1 | 1 | 9.0* | 3 | 12* | 18*
CC(C)[C@H](NS(=O)(=O)c1ccc(F)cc1F)C(=O)N1CCC[C@H]1C(=O)NCCc1ccccc1Cl | · | 1 | · | -2 | · | · | ·
CCOC(=O)CNC(=S)N(CCCN1CCN(C)CC1)Cc1cccs1 | 1 | 2 | 0 | 13* | 2 | 5 | 9.8*
CC(C)c1ccc(N(CC(=O)NCc2ccc(F)cc2)C(=O)c2snc(C(N)=O)c2N)cc1 | 5 | 3 | 4 | 11* | 4 | 18* | 23*
COC(=O)[C@]12C[C@H](CC(=O)NCc3ccccc3)C(=O)N(Cc3ccccc3)C1=C[C@H](C(C)(C)C)O[C@@H]2C | · | -10 | · | 1 | · | · | ·
O=C(C1=C(O)C(=O)N(CC2CCCO2)C1c1ccccc1Cl)c1ccco1 (stereo not drawn) | 1 | -7 | -2 | 7 | -1 | · | ·
